Measurements published in ChEMBL document CHEMBL1671867, “Novel polymyxin derivatives carrying only three positive charges are effective antibacterial agents” (Antimicrob Agents Chemother, 2008).
In brackets after ≈: the same amount, converted by molar mass.

Columns and labels:
Assay type in all cases: functional
Acinetobacter baumannii [1] = experiment: Antibacterial activity against Acinetobacter baumannii F264 by Etest method in presence of NAB739
Acinetobacter baumannii [2] = experiment: (§1) Antibacterial activity against Acinetobacter baumannii ATCC 19606 by Etest method in presence of […] NAB739
Acinetobacter baumannii [3] = experiment: Antibacterial activity against Acinetobacter baumannii ATCC 19606 by Etest method
Pseudomonas aeruginosa [4] = experiment: Antibacterial activity against Pseudomonas aeruginosa ATCC 27853by Etest method in presence of 0.5 ug/ml NAB739
How it was run: (§2)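 MICs of the antibiotic taken from E-strips on Mueller-Hinton agar, run both with and without peptide. […] Inoculum was prepared per the strip manufacturer, matching CLSI M2-A9.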

Acinetobacter baumannii [5] = experiment: Antibacterial activity against Acinetobacter baumannii F264 by Etest method in presence of 0.5 ug/ml NAB739
Acinetobacter baumannii [6] = experiment: as §1; remark: listed apart in the source
Acinetobacter baumannii [7] = experiment: Antibacterial activity against Acinetobacter baumannii ATCC 19606 by Etest method in presence of 0.5 ug/ml NAB739
Acinetobacter baumannii [8] = experiment: (§3) Antibacterial activity against Acinetobacter baumannii F264 by Etest method in presence of […] NAB739
Acinetobacter baumannii [9] = experiment: as §3; remark: listed apart in the source
Pseudomonas aeruginosa [10] = experiment: (§4) Antibacterial activity against Pseudomonas aeruginosa ATCC 27853by Etest method in presence of […] NAB739
Pseudomonas aeruginosa [11] = experiment: Antibacterial activity against Pseudomonas aeruginosa ATCC 27853by Etest method; how it was run: as §2
Acinetobacter baumannii [12] = experiment: Antibacterial activity against Acinetobacter baumannii F264 by Etest method in presence of 1 ug/ml NAB739
Acinetobacter baumannii [13] = experiment: Antibacterial activity against Acinetobacter baumannii ATCC 19606 by Etest method in presence of NAB739
Pseudomonas aeruginosa [14] = experiment: Antibacterial activity against Pseudomonas aeruginosa ATCC 27853by Etest method in presence of 2 ug/ml NAB739
Pseudomonas aeruginosa [15] = experiment: Antibacterial activity against Pseudomonas aeruginosa ATCC 27853by Etest method in presence of 1 ug/ml NAB739; how it was run: as §2
Acinetobacter baumannii [16] = experiment: Antibacterial activity against Acinetobacter baumannii ATCC 19606 by Etest method in presence of 1 ug/ml NAB739
Pseudomonas aeruginosa [17] = experiment: as §4; remark: listed apart in the source
Acinetobacter baumannii [18] = experiment: Antibacterial activity against Acinetobacter baumannii F264 by Etest method
How it was run: (§5)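 E-strip MIC on Mueller-Hinton agar without added peptide; inoculum per manufacturer, matching CLSI M2-A9.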

Escherichia coli [19] = experiment: Antibacterial activity against Escherichia coli IH3080 by Etest method in presence of NAB7061
Escherichia coli [20] = experiment: Antibacterial activity against Escherichia coli ATCC […] by Etest method in presence of 4 ug/ml NAB7064
Escherichia coli [21] = experiment: Antibacterial activity against Escherichia coli ATCC […] by Etest method in presence of 1 ug/ml NAB7061
Klebsiella pneumoniae [22] = experiment: Ratio of the MIC for Klebsiella pneumoniae ATCC 13883 in the absence of NAB7061 to MIC for Klebsiella pneumoniae ATCC 13883 in the presence of 4 ug/ml of NAB7061
Enterobacter cloacae [23] = experiment: Antibacterial activity against Enterobacter cloacae ATCC 23355 by Etest method; how it was run: as §5
Klebsiella pneumoniae [24] = experiment: Antibacterial activity against Klebsiella pneumoniae ATCC 13883 by Etest method in presence of 2 ug/ml NAB7061; how it was run: as §2
Escherichia coli [25] = experiment: Antibacterial activity against Escherichia coli IH3080 by Etest method in presence of 2 ug/ml NAB7062
Escherichia coli [26] = experiment: Antibacterial activity against Escherichia coli ATCC […] by Etest method in presence of NAB7061
Escherichia coli [27] = experiment: Antibacterial activity against Escherichia coli ATCC […] by Etest method in presence of 2 ug/ml NAB7062
Klebsiella pneumoniae [28] = experiment: Antibacterial activity against Klebsiella pneumoniae ATCC 13883 by Etest method in presence of 4 ug/ml NAB7061; how it was run: as §2
Escherichia coli [29] = experiment: Ratio of the MIC for Escherichia coli IH3080 in the absence of NAB7061 to MIC for Escherichia coli IH3080 in the presence of 4 ug/ml of NAB7061
Enterobacter cloacae [30] = experiment: Ratio of the MIC for Enterobacter cloacae ATCC 23355 in the absence of NAB7061 to MIC for Enterobacter cloacae ATCC 23355 […] in the presence of 4 ug/ml of NAB7061
Enterobacter cloacae [31] = experiment: Antibacterial activity against Enterobacter cloacae ATCC 23355 […] by Etest method in presence of NAB7061
Klebsiella pneumoniae [32] = experiment: Antibacterial activity against Klebsiella pneumoniae ATCC 13883 by Etest method; how it was run: as §2
Klebsiella pneumoniae [33] = experiment: Antibacterial activity against Klebsiella pneumoniae ATCC 13883 by Etest method in presence of NAB7061; how it was run: as §2
Escherichia coli [34] = experiment: Antibacterial activity against Escherichia coli IH3080 by Etest method; how it was run: as §5
Klebsiella pneumoniae [35] = experiment: Antibacterial activity against Klebsiella pneumoniae ATCC 13883 by Etest method in presence of 1 ug/ml NAB7061; how it was run: as §2
Enterobacter cloacae [36] = experiment: Antibacterial activity against Enterobacter cloacae ATCC 23355 […] by Etest method in presence of 4 ug/ml NAB7064
Enterobacter cloacae [37] = experiment: Antibacterial activity against Enterobacter cloacae ATCC 23355 […] by Etest method in presence of 1 ug/ml NAB7061
Escherichia coli [38] = experiment: Antibacterial activity against Escherichia coli ATCC 25992 by Etest method; how it was run: as §5
Escherichia coli [39] = experiment: Antibacterial activity against Escherichia coli IH3080 by Etest method in presence of 4 ug/ml NAB7064
Escherichia coli [40] = experiment: Antibacterial activity against Escherichia coli IH3080 by Etest method in presence of 1 ug/ml NAB7061
Enterobacter cloacae [41] = experiment: Antibacterial activity against Enterobacter cloacae ATCC 23355 […] by Etest method in presence of 2 ug/ml NAB7062
Escherichia coli [42] = experiment: Ratio of the MIC for Escherichia coli ATCC 25992 in the absence of NAB7061 to MIC for Escherichia coli ATCC 25992 in the presence of 4 ug/ml of NAB7061

For `CN[C@H](CC(C)C)C(=O)N[C@H]1C(=O)N[C@@H](CC(N)=O)C(=O)N[C@H]2C(=O)N[C@H]3C(=O)N[C@H](C(=O)N[C@H](C(=O)O)c4cc(O)cc(O)c4-c4cc3ccc4O)[C@H](O)c3ccc(c(Cl)c3)Oc3cc2cc(c3O[C@@H]2O[C@H](CO)[C@@H](O)[C@H](O)[C@H]2O[C@H]2C[C@](C)(N)[C@H](O)[C@H](C)O2)Oc2ccc(cc2Cl)[C@H]1O` [VANCOMYCIN], the “fractional inhibitory concentration index (FICI)” value (Acinetobacter baumannii [1]) was “<=0.188”, the MIC (Acinetobacter baumannii [2]) was 8 µg/mL and the MIC (Acinetobacter baumannii [3]) was greater than 256 µg/mL. It also gave an MIC (Pseudomonas aeruginosa [4]) greater than 256 µg/mL, an MIC (Acinetobacter baumannii [5]) of 3 µg/mL and an MIC (Acinetobacter baumannii [6]) of 64 µg/mL. The MIC (Acinetobacter baumannii [7]) was 3 µg/mL, the MIC (Acinetobacter baumannii [8]) was 16 µg/mL and the MIC (Acinetobacter baumannii [9]) was 256 µg/mL. It also gave an MIC (Pseudomonas aeruginosa [10]) greater than 256 µg/mL, an MIC (Pseudomonas aeruginosa [11]) greater than 256 µg/mL and an MIC (Acinetobacter baumannii [12]) of 1 µg/mL. For the same compound, the “fractional inhibitory concentration index (FICI)” value (Acinetobacter baumannii [13]) was “<=0.156”, the MIC (Pseudomonas aeruginosa [14]) was greater than 256 µg/mL and the MIC (Pseudomonas aeruginosa [15]) was greater than 256 µg/mL. The MIC (Acinetobacter baumannii [16]) was 1 µg/mL, the MIC (Pseudomonas aeruginosa [17]) was greater than 256 µg/mL and the MIC (Acinetobacter baumannii [18]) was greater than 256 µg/mL.
Compound `C/C(=C\C(=O)OCCCCCCCCC(=O)O)C[C@@H]1OC[C@H](C[C@@H]2O[C@H]2[C@@H](C)[C@H](C)O)[C@@H](O)[C@H]1O` [MUPIROCIN] has an MIC (Escherichia coli [19]) of 0.146 µg/mL, an MIC (Escherichia coli [20]) of 1.5 µg/mL and an MIC (Escherichia coli [21]) of 16 µg/mL. For the same compound, the Ratio (Klebsiella pneumoniae [22]) was 24, the MIC (Enterobacter cloacae [23]) was 48 µg/mL (≈ 95.9 µM) and the MIC (Klebsiella pneumoniae [24]) was 12 µg/mL. The MIC (Escherichia coli [25]) was 12 µg/mL, the “fractional inhibitory concentration index (FICI)” value (Escherichia coli [26]) was 0.127 and the MIC (Escherichia coli [27]) was 4 µg/mL. For the same compound, the MIC (Klebsiella pneumoniae [28]) was 2 µg/mL, the Ratio (Escherichia coli [29]) was 64 and the Ratio (Enterobacter cloacae [30]) was 250. For the same compound, the MIC (Enterobacter cloacae [31]) was 0.293 µg/mL, the MIC (Klebsiella pneumoniae [32]) was 64 µg/mL (≈ 128 µM) and the MIC (Klebsiella pneumoniae [33]) was no more than 0.167 µg/mL. The MIC (Escherichia coli [34]) was 128 µg/mL (≈ 256 µM), the MIC (Klebsiella pneumoniae [35]) was 24 µg/mL and the MIC (Enterobacter cloacae [36]) was 0.19 µg/mL. It also gave an MIC (Enterobacter cloacae [37]) of 24 µg/mL, an MIC (Escherichia coli [38]) of 256 µg/mL (≈ 511 µM) and an MIC (Escherichia coli [39]) of 1.5 µg/mL. The MIC (Escherichia coli [40]) was 16 µg/mL, the MIC (Enterobacter cloacae [41]) was 8 µg/mL and the Ratio (Escherichia coli [42]) was 64.
